# An excerpt weighted towards active compounds, which were near 12% of everything screened.
# Autophagy HCS – modulators of autophagy; MEF GFP-LC3 puncta imaging; test concentration mostly 10 µM; calls only at 10 µM (by protocol); 190,000 tested, 0.98% active; AID 463193;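 active = percentage of spot-positive cells more than 3 SD above its plate mean, without a fluorescence outlier flag or 80% toxicity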;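 note: spot-positive cell cutoff set from DMSO-treated cells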
# Dynein cargo inh – blocks dynein driven cargo transport along microtubules. 3617.4 mouse cells, GR-EGFP nuclear translocation imaging; test concentration mostly 20 µM; stimulated with dexamethasone, 1 µM; stronger effect = lower value. z-score, hits read low. 220,000 tested, 0.47% active. AID 1381;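 active = plate z-score of nuclear minus cytoplasmic receptor signal below a set negative limit, without overly bright fluorescence or cell loss, cut at about -3.5 in these data, passing the limit was not always enough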;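 note: z-score of nuclear minus cytoplasmic ring GR-EGFP intensity difference per well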
#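 Also added – dexamethasone, 1.0 µM final · Buffer or medium – tet-free, stripped-serum medium · Schedule – induction 48 h, compound 1 h, agonist 30 min · Detection – formaldehyde fixation, Hoechst nuclear stain, 10x automated fluorescence imaging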
# CHOP inh – inhibitors of CHOP induction in ER stress response | inhibition, % at 10 µM | 220,000 tested, 3.8% active | CHO-K1 CHOP-promoter luciferase, tunicamycin-induced, 15-18 h | AID 2732;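 active = compounds that reduced the stress-induced luciferase reporter signal by more than about 70% of percent inhibition, limit read from the data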;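 note: 0% = tunicamycin plus vehicle and 100% = wells without tunicamycin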
# MT stabilize HCS – microtubule stabilizers in HeLa cells | AID 2205 | 200,000 tested, 0.83% active | HeLa tubulin immunostaining HCS, 24 h; share of cells brighter than vehicle mean+2SD | % tubulin-high responders, % at 10 µM;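 active = plate Z-score above 3 for both tubulin-high and condensed-nucleus cell shares, with cell loss under 80%, at 10 µM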;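 note: anti alpha tubulin signal scored within the nucleus-defined area of each cell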
# L major viab – reduces viability of Leishmania major promastigotes | resazurin fluorescence viability | 200,000 tested, 9% active | inhibition, % at 10 µM; in the data active = inhibition above about 50%;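 note: promastigotes grown with compound for 44 hours at 28 °C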
# bCat nuc transl – modulators of beta-catenin nuclear translocation; nuclear translocation activity, % at 5 µM; AID 1665; 190,000 tested, 0.3% active; HeLa beta-catenin nuclear translocation, immunofluorescence imaging;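 active = nuclear translocation activity above 50% at 5 µM, with a well cell count of 50 or more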;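 note: per-cell ratio of nuclear to cytoplasmic median beta-catenin stain intensity; plate controls were DMSO negative control for no effect and GSK-3 inhibitor IX positive control for full effect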
#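 test system = HeLa cells, endogenous beta-catenin | dosing = single 5 µM dose plus 0.02–20 µM confirmation series | times = compound treatment 24 h, 37°C, 5% CO2 | technique = beta-catenin immunofluorescence imaging with DAPI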
# Starred values were filed as active, the others as inactive; i = inactive; nt = not tested or not shown; + = active, no number.
SMILES,Autophagy HCS,Dynein cargo inh,CHOP inh,MT stabilize HCS,L major viab,bCat nuc transl
CCOC(=O)C1=C(N)n2c(s/c(=C\c3cccnc3)c2=O)=C(C(=O)OC)C1c1cccnc1 (stereo unspecified),i,3.1,nt,3,6,nt
CCN(CC)S(=O)(=O)c1ccc(N2CCOCC2)c(NC(=O)c2ccc(NC(C)=O)cc2)c1,nt,-0.11,-13,nt,nt,1
CC(C)Cc1nc(SCc2cccnc2)c2c(=O)n(C)c(=O)n(C)c2n1,i,1.5,18,2,96*,-6
CC(C)c1csc(CN2CCN(Cc3ccc(F)c(F)c3)C(CCO)C2)n1 (stereo unspecified),i,1.1,27,1,70*,0
CCCc1nc2oc3c(N4CCNCC4)ncnc3c2c2c1CCCC2,nt,nt,nt,nt,nt,-1
Cc1ccc(Cl)cc1NC(=S)N(Cc1ccco1)C(C)c1cccs1 (stereo unspecified),i,-0.025,-9,2,28,-2
Cc1ccccc1NC(=O)/C(=C/c1ccccc1)c1ccccc1,i,0.32,54,1,44,-2
CC(C)c1ccc(-n2c(-c3ccccc3)c[n+]3c2CCc2ccccc2-3)cc1,+,0.31,65,3,100*,2
Cc1ccc(Nc2c(-c3ccc(N4CCOCC4)cc3)nc3ncccn23)cc1,+,0.82,16,3,5,3
COc1ccc(-c2cc(C(=O)OCC(=O)Nc3cc(C)on3)c3ccccc3n2)cc1OC,i,2,88*,2,-4,-1
Cc1cccc(NC2=Nc3ccccc3N3C2=Nc2c(c(C)nn2-c2ccccc2)C3c2ccc(O)c(O)c2)c1 (stereo unspecified),i,-0.42,-5,3,-7,3
CC(C)Cc1nnc(NC(=O)Nc2ccccc2)s1,i,-0.62,70*,2,36,0
CC(C)(C)NC(=O)C(OC(=O)c1cccs1)c1ccc(F)cc1 (stereo unspecified),i,-0.069,3,2,-2,-4
Cc1cc(C)nc(NS(=O)(=O)c2ccc(N/C=C/C(=O)c3ccc(Cl)c(Cl)c3)cc2)n1,i,-0.35,80*,3,-2,0
O=C(Cc1ccccc1)NC1c2ccccc2-c2ccccc21,i,0.91,-2,4,-2,0
CC(OC(=O)c1ccccc1NS(=O)(=O)c1cccc(N)c1)C(=O)N(C)Cc1ccccc1 (stereo unspecified),i,-0.048,0,2,82*,0
Cc1cc(N2CCCC2)nc(-c2ccccc2O)n1,i,-0.14,6,2,-4,nt
O=C(NCCCN1CCOCC1)c1cc(-c2ccc(Br)cc2)on1,i,-0.28,5,4,94*,-1
Cc1cc2cc(CN(Cc3ccc4c(c3)OCO4)C(=O)c3cnccn3)c3nnnn3c2cc1C,i,-0.22,25,3,22,-1
CCN(CC(=O)Nc1ccc(N2CCOCC2)cc1)C(=O)COc1ccccc1OC,i,-0.58,9,2,-3,-5
CC1CCCC(N2CCN(C(=O)c3cccc(F)c3)CC2)C1 (stereo unspecified),i,0.21,3,3,81*,-15
CCOC(=O)C1CCN(C(=O)C23CC4CC(CC(C4)C2)C3)CC1,i,-0.37,-11,3,104*,1
O=C(c1ccccc1)N1CCN(C2c3cccc4cccc(c34)C2NS(=O)(=O)c2ccccc2)CC1 (stereo unspecified),i,0.69,30,2,99*,5
CCCCc1ccc(S(=O)(=O)NCCc2ccncc2)cc1,i,-0.18,53,5,84*,-1
O=C(NC1CCCCC1)N1CCN(C2CCCCC2)CC1,i,-0.068,-6,4,68*,nt
SMILES,Autophagy HCS,Dynein cargo inh,CHOP inh,MT stabilize HCS,L major viab,bCat nuc transl
CC(=O)c1cccc(CN2CCN(CCc3ccccc3)C(CCO)C2)c1 (stereo unspecified),i,2.4,1,2,68*,0
O=C(OCc1cc(Cl)ccc1OC(F)F)c1cc(S(=O)(=O)O)ccc1O,i,-0.15,3,2,-11,-8
COc1cccc(NC(=O)N(C2CCCCC2)C(C)c2cccs2)c1 (stereo unspecified),i,0.14,43,2,12,-2
CC(/C=N/NC(=O)c1cc(-c2cccnc2)nc2c1c(C)nn2-c1ccccc1)=C\c1ccccc1,+,0.81,31,5,57*,-2
CC12C(=O)N(CCC(=O)O)C(=O)C1C1C=CC2C1 (stereo unspecified),i,-0.15,52,4,0,-2
CC(=O)c1c(C)nn(CC(O)COc2ccc3ccccc3c2)c1C (stereo unspecified),i,-1.1,16,1,-4,1
Cc1cc(C)n(-c2nnc(C)n2/N=C/c2ccccc2O)n1,i,-0.87,6,2,-2,2
O=S(=O)(Nc1ccc(Cl)cc1)c1ccc(N2CCOCC2)c(NC(=S)NCCN2CCOCC2)c1,i,-1.2,81*,2,-4,3
COc1cnc(-c2ccccn2)nc1Sc1ccc(F)cc1,i,0.12,12,3,94*,0
O=C(Nc1nc2cc3c(cc2s1)OCCO3)c1cccs1,nt,-0.54,33,nt,nt,-1
O=C(NC1CCCC1)c1ccc(CN2CCOCC2)cc1,i,0.74,29,1,-5,-3
O=C1C2C3C=CC(C3)C2C(=O)N1c1cccc(-c2nc3ccccc3o2)c1 (stereo unspecified),i,-0.46,26,3,-1,0
COc1cccc(CSc2nc3cc4c(cc3cc2C)OCCO4)c1,i,-0.35,56,3,57*,nt
CCn1c(O)c(N=NC(=O)C(O)c2ccccc2)c2ccccc21 (stereo unspecified),nt,0.25,30,nt,nt,0
Cn1c(=O)c(C(=O)Nc2ccccn2)c(O)c2ccccc21,i,-0.064,72*,5,29,4
CCCCC(O)(CCCC)C(=O)NN(C(=O)OCC)c1ccccc1,i,0.34,-5,4,-2,-1
CCOC(=O)C1=C2NC(=O)c3ccccc3N2C(=O)C1,i,-1.3,-9,3,-6,0
C(=C\c1ccccc1)/CSc1nnc(-c2ccccc2)n1Cc1ccco1,i,0.3,nt,23*,85*,141*
CCOC(=O)c1ccc(NC(=O)C2CCCN(S(=O)(=O)c3ccc(F)cc3)C2)cc1 (stereo unspecified),i,-0.84,68,2,59*,nt
CCOc1cc(C(=O)NCCCn2ccnc2)cc(OCC)c1OCC,i,0.39,30,2,54*,1
CCn1ncc(CNC(=O)C2(C)CC2(Cl)Cl)c1C (stereo unspecified),i,3.9,-29,3,10,2
COc1ccc(CN(C)CC(=O)Nc2ccc(Cl)cc2F)c(OC)c1,nt,0.39,11,nt,nt,1
Fc1ccc2c(Cl)c(-c3nnc(-c4cccs4)o3)sc2c1,i,-0.59,91*,4,-8,-2
CCOC(=O)c1ccc(NC(=S)N(CCCN2CCCC2)Cc2ccco2)cc1,i,-0.44,32,4,80*,2
